From ChEMBL document CHEMBL1152279 (J Med Chem, 2008)

Experiments:
Histamine H2 receptor = Histamine H2 receptor (Cavia porcellus, UniProt P47747); experiment: Agonist activity at histamine H2 receptor in guinea pig spontaneously beating right atrium assessed as positive chronotropic activity; type: functional, tissue-based, Cardiac atrium
[1] = target: Histamine H2 receptor (Cavia porcellus) (UniProt P47747); experiment: Agonist activity at histamine H2 receptor in guinea pig spontaneously beating right atrium assessed as positive chronotropic activity relative to histamine; type: functional, tissue-based; conditions: Cardiac atrium
[2] = target: Histamine H1 receptor (Homo sapiens) (UniProt P35367); experiment: Antagonist activity at histamine H1 receptor in human U373 MG cells assessed as inhibition of histamine-induced intracellular calcium level preincubated for 15 mins prior to histamine challenge; type: functional, cell-based; conditions: U-373MG ATCC
Procedure, shortened: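 U373-MG human cells expressing H1R, calcium assay. […] KB was derived from IC50 by the Cheng-Prusoff equation. Values are the mean of two experiments.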

Histamine H1 receptor = Histamine H1 receptor (Cavia porcellus, UniProt P31389); experiment: Antagonist activity at histamine H1 receptor in guinea pig ileum assessed as inhibition of histamine-induced […]; type: functional, tissue-based; conditions: read-out: pA2 (converted)
Histamine H1 receptor, sequence (P31389 whole entry): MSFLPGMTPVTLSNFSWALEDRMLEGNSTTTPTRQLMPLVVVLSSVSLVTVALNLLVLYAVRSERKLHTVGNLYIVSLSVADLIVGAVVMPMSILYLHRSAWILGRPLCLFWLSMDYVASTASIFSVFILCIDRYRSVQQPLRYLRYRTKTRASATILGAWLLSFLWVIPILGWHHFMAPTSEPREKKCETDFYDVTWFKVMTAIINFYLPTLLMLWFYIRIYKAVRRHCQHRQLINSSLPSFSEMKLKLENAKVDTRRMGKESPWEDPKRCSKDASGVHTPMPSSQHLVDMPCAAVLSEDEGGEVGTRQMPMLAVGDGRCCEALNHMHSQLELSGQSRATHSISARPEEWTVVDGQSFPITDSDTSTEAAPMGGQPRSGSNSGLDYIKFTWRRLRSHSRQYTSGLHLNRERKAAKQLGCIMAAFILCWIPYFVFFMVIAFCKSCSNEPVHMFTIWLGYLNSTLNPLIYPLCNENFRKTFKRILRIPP

Histamine H2 receptor (Cavia porcellus), sequence (P47747 whole entry): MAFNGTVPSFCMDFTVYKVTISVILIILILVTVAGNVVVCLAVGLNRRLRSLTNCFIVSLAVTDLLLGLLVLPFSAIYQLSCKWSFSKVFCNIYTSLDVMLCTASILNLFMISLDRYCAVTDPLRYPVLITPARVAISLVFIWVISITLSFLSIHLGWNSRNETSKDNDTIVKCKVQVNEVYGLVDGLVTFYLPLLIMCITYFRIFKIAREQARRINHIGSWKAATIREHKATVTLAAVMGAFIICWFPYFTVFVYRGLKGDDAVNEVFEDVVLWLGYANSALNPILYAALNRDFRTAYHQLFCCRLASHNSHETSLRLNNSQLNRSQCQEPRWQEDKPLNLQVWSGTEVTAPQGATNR
Histamine H2 receptor, sequence (P47747 whole entry): as above
Histamine H1 receptor (Homo sapiens), sequence (P35367 whole entry): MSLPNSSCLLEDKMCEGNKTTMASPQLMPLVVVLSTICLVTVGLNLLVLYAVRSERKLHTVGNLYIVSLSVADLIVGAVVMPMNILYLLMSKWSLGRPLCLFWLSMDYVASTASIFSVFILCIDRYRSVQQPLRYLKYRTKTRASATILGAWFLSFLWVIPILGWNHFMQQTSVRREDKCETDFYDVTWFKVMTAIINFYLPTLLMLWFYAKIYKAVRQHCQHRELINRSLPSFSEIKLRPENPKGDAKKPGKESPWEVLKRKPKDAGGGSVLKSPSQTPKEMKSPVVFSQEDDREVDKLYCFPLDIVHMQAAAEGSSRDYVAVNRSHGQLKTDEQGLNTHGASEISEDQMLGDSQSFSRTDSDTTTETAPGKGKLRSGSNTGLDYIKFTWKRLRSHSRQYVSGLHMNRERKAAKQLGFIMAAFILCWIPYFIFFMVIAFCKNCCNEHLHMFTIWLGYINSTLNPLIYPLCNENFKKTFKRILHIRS

Row | Compound | EC50 (Histamine H2 receptor) | Activity [1] | Emax [1] | Kb [2] | Kb (Histamine H1 receptor)
1 | NC(=NCCCc1cnc[nH]1)NC(=O)CC(c1ccc(Cl)cc1)c1ccc(Cl)cc1 | 309 nM | – | – | – | –
2 | CC(C(=O)NC(=N)NCCCc1c[nH]cn1)C1CCCCC1 (centres undefined) | – | 729% | 86% | 8800 nM | –
3 | N=C(NCCCc1c[nH]cn1)NC(=O)CC(c1ccc(F)cc1)c1ccccn1 (centres undefined) | – | 2930% | 100% | 5200 nM | –
4 | NC(=NCCCc1cnc[nH]1)NC(=O)CC(c1ccc(F)cc1)c1ccccn1 (centres undefined) | 33.9 nM | – | – | – | 3720 nM
5 | N=C(NCCCc1c[nH]cn1)NC(=O)CC(c1ccc(Cl)cc1)c1ccc(Cl)cc1 | – | 320% | 60% | – | –
6 | NC(=NCCCc1cnc[nH]1)NC(=O)C(c1ccccc1)c1ccccc1 | 1050 nM | – | – | – | –
7 | N=C(NCCCc1c[nH]cn1)NC(=O)CC1CCCCC1 | – | 1000% | 95% | 4300 nM | –
8 | CC(CC(=O)NC(=N)NCCCc1c[nH]cn1)c1ccccn1 (centres undefined) | 38 nM | 2610% | 98% | 7400 nM | –
9 | NC(=NCCCc1cnc[nH]1)NC(=O)CC(c1ccc(Br)cc1)c1ccc(Br)cc1 | 776 nM | – | – | – | –
10 | CC(CC(=O)NC(N)=NCCCc1cnc[nH]1)C1CCCCC1 (centres undefined) | 67.6 nM | – | – | – | 2190 nM
11 | NC(=NCCC(c1ccc(F)cc1)c1ccccn1)NCCCc1cnc[nH]1 (centres undefined) [ARPROMIDINE] | 9.77 nM | – | – | – | –
12 | N=C(NCCCc1c[nH]cn1)NCCC(c1ccc(F)cc1)c1ccccn1 (centres undefined) | – | 10200% | 100% | – | –
13 | NC(=NCCCc1cnc[nH]1)NC(=O)CC1CCCCC1 | 100 nM | – | – | – | 2450 nM
14 | CC(CC(=O)NC(N)=NCCCc1cnc[nH]1)c1nccs1 (centres undefined) | 38.9 nM | – | – | – | –
15 | NC(=NCCCc1cnc[nH]1)NC(=O)Cc1ccccc1 | 182 nM | – | – | – | 575 nM
16 | N=C(NCCCc1c[nH]cn1)NC(=O)CCC1CCCCC1 | – | 1610% | 98% | 1600 nM | –
17 | N=C(NCCCc1c[nH]cn1)NC(=O)C(c1ccccc1)c1ccccc1 | – | 95% | 69% | 4000 nM | –
18 | Cc1[nH]cnc1CSCC(=O)NC(=N)NCCCc1c[nH]cn1 | – | 3200% | 101% | 8500 nM | –
19 | NC(=NCCCc1cnc[nH]1)NC(=O)CC(c1ccc(F)c(F)c1)c1ncc[nH]1 (centres undefined) | 97.7 nM | – | – | – | –
20 | CC(C(=O)NC(N)=NCCCc1cnc[nH]1)C1CCCCC1 (centres undefined) | 138 nM | – | – | – | 2340 nM
21 | N=C(NCCCc1c[nH]cn1)NC(=O)Cc1ccccc1 | – | 546% | 97% | 2800 nM | –
22 | NC(=NCCCc1cnc[nH]1)NC(=O)C1CCCCC1 | 47.9 nM | – | – | – | 5130 nM

Second part, the molecule after the results:

Row | EC50 (Histamine H2 receptor) | Activity [1] | Emax [1] | Kb [2] | Kb (Histamine H1 receptor) | Compound
23 | – | 130% | 60% | – | – | N=C(NCCCc1c[nH]cn1)NC(=O)CC(c1ccc(Br)cc1)c1ccc(Br)cc1
24 | – | 2090% | 102% | 6000 nM | – | N=C(NCCCc1c[nH]cn1)NC(=O)C1CCCCC1
25 | 3630 nM | – | – | – | > 10000 nM | CC(C(=O)NC(N)=NCCCc1cnc[nH]1)c1ccccc1 (centres undefined)
26 | – | 1030% | 100% | 6200 nM | – | N=C(NCCCc1c[nH]cn1)NC(=O)CC(c1ccc(F)c(F)c1)c1ncc[nH]1 (centres undefined)
27 | 30.9 nM | – | – | – | 4270 nM | Cc1nc[nH]c1CSCC(=O)NC(N)=NCCCc1cnc[nH]1
28 | 398 nM | 251% | 54% | 2900 nM | – | N=C(NCCCc1c[nH]cn1)NC(=O)CC(c1ccc(F)c(F)c1)c1nccn1Cc1ccccc1 (centres undefined)
29 | 468 nM | 211% | 86% | – | 562 nM | N=C(NCCCc1c[nH]cn1)NC(=O)CCCCc1ccccc1
30 | 61.7 nM | – | – | – | 6170 nM | NC(=NCCCc1cnc[nH]1)NC(=O)CCC1CCCCC1
31 | – | 28% | 88% | 8800 nM | – | CC(C(=O)NC(=N)NCCCc1c[nH]cn1)c1ccccc1 (centres undefined)
32 | 53.7 nM | – | – | – | – | NC(=NCCCc1cnc[nH]1)NC(=O)CC(c1ccccc1)c1ccc(F)c(F)c1 (centres undefined)
33 | – | 1470% | 101% | 140 nM | – | CC(CC(=O)NC(=N)NCCCc1c[nH]cn1)C1CCCCC1 (centres undefined)
34 | – | 2590% | 91% | 11100 nM | – | CC(CC(=O)NC(=N)NCCCc1c[nH]cn1)c1nccs1 (centres undefined)
